Source: PubChem
An excerpt weighted towards active compounds, which were near 1.8% of everything screened.
M4 ag = CHRM4 agonism in calcium assay; P08173; CHO-K1 hM4/Gqi5, Fluo-8 calcium fluorescence; vehicle 0%, full acetylcholine response 100%; activation, % at 3 µM; 0.14% of 360,000 active; AID 624127;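 active means activation above the run mean over all test wells plus 3 SD, cut at about 32% in these data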;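 further: peak over basal fluorescence ratio per well then scaled between controls; 0% = DMSO wells and 100% = acetylcholine at EC100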
M4 PAM = CHRM4 positive allosteric modulation | CHO-K1 hM4/Gqi5, Fluo-8 calcium fluorescence, ACh EC20; 0% = ACh EC20, 100% = maximal ACh | 0.4% of 360,000 active | activation, % at 3 µM | P08173;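 active means activation above its plate's cutoff, the mean activation of sample wells plus 3 SD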
M5 ag = CHRM5 agonism in calcium assay | CHO-K1 hM5 cells, Fluo-8 calcium fluorescence; 0% DMSO wells, 100% maximal acetylcholine response | activation, % at 3 µM | 0.19% of 360,000 active | AID 624037;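 active means activation above the run's mean over test compounds plus 3 SD, cut at about 23% in these data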;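 further: signal is peak over basal fluorescence ratio across the kinetic read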
M4 antag = antagonists of human muscarinic M4 receptor (CHRM4) | CHO-hM4 cells, ACh EC80, Fluo-8 calcium fluorescence | P08173 | 0.73% of 360,000 active | inhibition, % at 3 µM;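 active means inhibition above its plate's cutoff, the mean inhibition of sample wells plus 3 SD, cut at about 27% in these data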;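 further: 0% = acetylcholine EC80 with DMSO and 100% = DMSO without agonist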
M5 antag = CHRM5 antagonism in calcium assay; inhibition, % at 3 µM; 0.59% of 360,000 active; P08912; AID 624040; CHO-hM5 cells, Fluo-8 calcium fluorescence, ACh EC80;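 active means inhibition above a per-plate cutoff, the mean of that plate's test compounds plus 3 SD, cut at about 27% in these data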;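 further: 0% = acetylcholine EC80 with DMSO and 100% = DMSO without agonist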
M5 PAM = potentiates acetylcholine response at human M5 receptor; 0.3% of 360,000 active; CHO-K1 hM5, Fluo-8 calcium, ACh EC20 PAM; 0% = ACh EC20, 100% = ACh EC100; P08912; activation, % at 3 µM; AID 624038;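 active means activation above the run cutoff, the mean activation of all test compounds plus 3 SD, cut at about 18% in these data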
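Replicates: One well per compound, no replicates | System: Human M5 receptor in CHO-K1 cells | Benchmarks: Low control EC20 acetylcholine (0%), high control EC100 acetylcholine (100%) | Probe or stimulus: Acetylcholine, EC20 level | Times: Fluo-8 loading 80 min at 37 °C plus 30 min room temperature | Signal: Intracellular calcium via Fluo-8 fluorescence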
* = called active by the depositor.

Screening CNC(=O)c1ccc(NC(=O)C2CCN(S(=O)(=O)c3cccc(C(F)(F)F)c3)CC2)cc1 returned M4 ag 0.5, M4 PAM 6.0, M5 ag -0.3, M4 antag -11.0, M5 antag -10.2 and M5 PAM 18.8*.
Screening Cc1ccc(NC(=O)CSc2nn(-c3ccccc3)c(=S)s2)cc1S(=O)(=O)N(C)C returned M4 ag 13.3, M4 PAM -12.4, M5 ag 0.8, M4 antag 22.9, M5 antag 29.7* and M5 PAM -17.4.
`CCOC(=O)C1CCN(C(=O)COC(=O)/C=C/c2ccccc2)CC1` gave M4 ag 2.2, M4 PAM 8.8, M5 ag 7.2, M4 antag -12.8, M5 antag -2.6 and M5 PAM 3.0.
Screening Cc1cccc(C)c1NC(=O)CN(C)C(=O)[C@H](C)NC(=O)c1ccco1 returned M4 ag 0.8, M4 PAM 24.1*, M5 ag -0.1, M4 antag -8.2, M5 antag 7.6 and M5 PAM -3.1.
Screening CC(C)c1ccc2c(c1)C(N1CCN(C)CC1)Cc1cccnc1S2 (centres undefined) returned M4 ag 0.7, M4 PAM -3.5, M5 ag -19.6, M4 antag -10.7, M5 antag 5.1 and M5 PAM -12.7.
For O=C(Nc1ccc(F)cc1)Nc1ccccc1NS(=O)(=O)c1cccs1 the results were M4 ag 14.1, M4 PAM -12.0, M5 ag 10.8, M4 antag 0.4, M5 antag 25.5 and M5 PAM -19.2.
For O=C(O)CCSc1ccccn1 the results were M4 ag 3.8, M4 PAM 12.7, M5 ag 0.6, M4 antag 3.2, M5 antag -7.8 and M5 PAM 3.3.
`CCN1C(=O)/C(=C/C=C2/CCCN2C)OC1=S` gave M4 ag 3.7, M4 PAM 6.7, M5 ag -1.7, M4 antag 0.7, M5 antag 16.5 and M5 PAM -9.1.
Screening COc1ccc(C(=O)Nc2ccccc2C(=O)N2CCOCC2)cc1 returned M4 ag 1.7, M4 PAM -1.1, M5 ag -1.9, M4 antag 15.1, M5 antag 10.9 and M5 PAM 1.4.
Screening N#CC1C(=O)c2ccccc2C1c1ccccc1 (centres undefined) returned M4 ag 5.2, M4 PAM -10.3, M5 ag -7.8, M4 antag 58.8*, M5 antag 29.4* and M5 PAM -38.7.
CC(O)(c1cccnc1)c1nc(-c2cccc(C#N)c2)cs1 (centres undefined) was read as M4 ag 4.7, M4 PAM 19.2*, M5 ag 3.0, M4 antag -17.4, M5 antag -8.2 and M5 PAM -5.9.
For O=C(Nc1cccnc1)OCc1ccccc1 the results were M4 ag 1.5, M4 PAM 2.1, M5 ag 8.8, M4 antag -1.1, M5 antag -37.3 and M5 PAM -2.3.
For COc1ccc(C2Nc3cc(OC)ccc3-n3cccc32)cc1 (centres undefined) the results were M4 ag 2.0, M4 PAM 17.4*, M5 ag 1.6, M4 antag -19.1, M5 antag 4.2 and M5 PAM 12.8.
For CC(=O)N/C(=C/C(C)C)c1ccccc1 the results were M4 ag 0.6, M4 PAM 13.9, M5 ag 1.3, M4 antag 1.4, M5 antag -9.2 and M5 PAM 9.6.
